Source: PMC6282584 (Chemmedchem, 2018)

Tests used:
PR [1] = target: T1, PR (Oryctolagus cuniculus, UniProt P06186); assay: Endometrial transformation in rabbits; assay type: in vivo, rabbit; settings: p.o., with progesterone, McPhail index 1 or 1.5
T1 sequence (P06186 1-930): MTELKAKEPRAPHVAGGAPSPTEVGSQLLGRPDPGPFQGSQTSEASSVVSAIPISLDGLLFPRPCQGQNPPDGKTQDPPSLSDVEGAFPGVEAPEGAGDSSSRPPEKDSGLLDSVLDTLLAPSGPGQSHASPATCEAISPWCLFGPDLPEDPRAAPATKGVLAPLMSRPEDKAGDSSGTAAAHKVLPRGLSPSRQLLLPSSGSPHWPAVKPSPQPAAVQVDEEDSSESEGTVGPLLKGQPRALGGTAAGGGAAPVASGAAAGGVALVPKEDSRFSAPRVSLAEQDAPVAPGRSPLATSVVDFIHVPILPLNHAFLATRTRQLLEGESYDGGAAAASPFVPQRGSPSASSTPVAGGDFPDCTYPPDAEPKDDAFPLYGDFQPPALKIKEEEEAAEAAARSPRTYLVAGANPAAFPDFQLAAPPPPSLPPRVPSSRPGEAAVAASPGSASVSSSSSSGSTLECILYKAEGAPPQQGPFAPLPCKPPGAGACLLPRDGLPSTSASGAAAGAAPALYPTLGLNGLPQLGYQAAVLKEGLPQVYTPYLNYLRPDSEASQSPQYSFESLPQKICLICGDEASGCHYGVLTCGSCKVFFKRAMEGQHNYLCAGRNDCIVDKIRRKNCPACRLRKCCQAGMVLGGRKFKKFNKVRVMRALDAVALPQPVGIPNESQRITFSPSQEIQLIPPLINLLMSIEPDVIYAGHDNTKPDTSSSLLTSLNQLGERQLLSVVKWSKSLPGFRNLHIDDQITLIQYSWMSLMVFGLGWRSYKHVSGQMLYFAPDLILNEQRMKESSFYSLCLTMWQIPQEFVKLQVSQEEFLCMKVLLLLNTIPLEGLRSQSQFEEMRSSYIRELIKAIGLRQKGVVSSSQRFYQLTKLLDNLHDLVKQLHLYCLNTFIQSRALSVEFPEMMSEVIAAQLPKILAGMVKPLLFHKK
In short: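 Juvenile New Zealand white rabbits (35–42 days old, 900–1300 g) were primed with 17β-estradiol, […] s.c., on Days 1–4. For the antagonist test, animals were randomized (n=4) on Days 7–10 to 0.2 mg kg−1 day−1 progesterone s.c. plus test compound p.o. Autopsy was on Day 11. Glandular differentiation was scored by light microscopy as McPhail index 1–4. Full efficacy meant every animal in the group scored 1 or 1.5.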

PR [2] = target: T2, PR (Rattus norvegicus, UniProt Q63449); assay: Termination of early pregnancy in rats; assay type: in vivo; settings: p.o., n=6
T2 sequence (Q63449 1-923): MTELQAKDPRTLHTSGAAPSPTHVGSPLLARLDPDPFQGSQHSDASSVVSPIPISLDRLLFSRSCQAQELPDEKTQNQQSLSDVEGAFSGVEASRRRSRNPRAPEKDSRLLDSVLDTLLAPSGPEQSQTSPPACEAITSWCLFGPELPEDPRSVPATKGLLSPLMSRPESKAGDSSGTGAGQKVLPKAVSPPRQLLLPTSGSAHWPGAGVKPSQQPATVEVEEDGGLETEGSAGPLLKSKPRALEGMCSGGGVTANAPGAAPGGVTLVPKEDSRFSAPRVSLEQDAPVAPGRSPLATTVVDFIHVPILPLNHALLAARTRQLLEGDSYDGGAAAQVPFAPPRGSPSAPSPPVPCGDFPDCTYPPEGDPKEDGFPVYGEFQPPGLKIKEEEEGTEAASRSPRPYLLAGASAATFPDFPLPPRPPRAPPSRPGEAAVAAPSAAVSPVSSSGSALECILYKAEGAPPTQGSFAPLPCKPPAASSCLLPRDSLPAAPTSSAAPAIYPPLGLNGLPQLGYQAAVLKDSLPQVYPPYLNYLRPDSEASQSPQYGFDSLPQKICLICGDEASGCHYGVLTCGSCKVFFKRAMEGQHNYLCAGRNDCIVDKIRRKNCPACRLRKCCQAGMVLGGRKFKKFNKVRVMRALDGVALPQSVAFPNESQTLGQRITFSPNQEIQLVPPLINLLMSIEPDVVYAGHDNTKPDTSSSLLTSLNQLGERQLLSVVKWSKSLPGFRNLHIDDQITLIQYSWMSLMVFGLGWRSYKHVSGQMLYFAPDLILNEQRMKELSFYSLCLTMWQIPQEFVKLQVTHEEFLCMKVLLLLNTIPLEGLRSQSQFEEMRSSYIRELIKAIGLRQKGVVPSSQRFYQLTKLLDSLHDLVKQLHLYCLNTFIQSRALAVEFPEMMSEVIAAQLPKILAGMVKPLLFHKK
In short: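 Wistar rats (100–230 g) were randomized on Days 5–7 post-coitum (n=6 per group). They received test compound at several doses s.c. or p.o., or vehicle (benzyl benzoate/castor oil 1+4 v/v, or 85 mg polyoxyethylene-(50)-stearate in 100 mL 0.9 % NaCl). Autopsy was on Day 9. Full efficacy meant all animals lacked implantation sites or had only regressed or hemorrhagic sites.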

[3] = Determination of lonaprisan and its metabolites in human serum; assay type: in vivo; settings: single oral 200 mg lonaprisan
In short: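 Serum was sampled from volunteers after a single oral dose of the parent steroid. Concentration–time profiles of the parent and three metabolites were measured by LC–MS/MS with external calibration against authentic reference compounds. PK parameters were then calculated. Each metabolite AUC(0–∞) was expressed as % of parent AUC and as a share of the summed AUC of drug-related compounds.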

Compound: CC(=O)c1ccc([C@H]2C[C@@]3(C)[C@@H](CC[C@@]3(O)C(F)(F)C(F)(F)F)[C@@H]3CCC4=CC(=O)CCC4=C32)cc1 [lonaprisan]
- Dose of full efficacy, endometrial transformation in rabbits (PR [1]): 1.0 mg/kg
- Dose of full efficacy, termination of early pregnancy in rats (PR [2]): 0.5 mg/kg
- Relative contribution to sum of AUC of drug-related compounds [3]: 6%
